Assay outcomes as filed in PubChem.
The list is not random: actives were taken first. Their share in the collection is about 12%.
L major viab: reduces viability of Leishmania major promastigotes. resazurin fluorescence viability. inhibition, % at 10 µM. 9% of 200,000 active; in the data active means inhibition above about 50%;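 further: promastigotes grown with compound for 44 hours at 28 °C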
Diaph inh CS: inhibits diaphorase or chemically oxidizes, flagging diaphorase assay artifacts | 0.69% of 190,000 active | AID 1217 | inhibition, % at 20 µM | diaphorase resazurin-to-resorufin fluorescence, NADH, 16 min; bacterial (C. kluyveri) enzyme, not human;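 active means primary screen inhibition at 20 µM above a set limit, cut at about 50% in these data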;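 further: plate controls were DMSO with full reaction for no effect and wells lacking NADH for full effect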
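Test system: diaphorase enzyme from Clostridium kluyveri; amount: diaphorase at 0.14 U/mL in enzyme working solution; detection: fluorescence of resorufin formed from resazurin, Ex 544/Em 590 nm; times: reaction incubation of 16 min at room temperature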
Cl transport mod: modulates chloride dependent transport by human KCC2; KCC2 cells, thallium flux FluoZin-2 fluorescence; AID 1456; 2.2% of 190,000 active; Q9H2X9; B-score of Tl+ flux slope (higher = more flux/activation; lower = inhibition) at 10 µM;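 active means thallium flux slope and its plate-corrected score both differing from the plate sample mean at a set confidence after two filtering rounds, in either direction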;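 further: slope of fluorescence scaled to starting intensity during 10 to 20 s after thallium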
Diaphorase act: diaphorase activation or chemical reduction counter-screen; Diaphorase/resazurin coupled assay, resorufin fluorescence, 16 min; stronger effect = higher value; 1 = vehicle wells, 0 = NADH-free wells; activation factor at 20 µM; AID 1229; 0.005% of 190,000 active;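 active means diaphorase activity raised at least twofold by the compound at 20 µM; inactive means activation factor below 2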
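Material: Clostridium kluyveri diaphorase, purified enzyme; Quantity: enzyme 0.07 U/mL final; Medium: HEPES pH 7.4 buffer with MgCl2 and Tween 20; Dosing: single compound dose of 20 µM, 1% DMSO final; Schedule: 16 min reaction at room temperature; Measured by: red resorufin fluorescence at 544/590 nm excitation/emission.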
ROMK mod: modulators of human ROMK potassium channel; P48048; B-score at 10 µM; AID 1918; 2% of 130,000 active; Tet-inducible ROMK, thallium flux fluorescence; actives lie on both sides;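 active means signal ratio slope over the read window, or its plate-corrected B-score, at least 3 SD from the plate mean, either direction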;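 further: B-score of the F/F0 ratio slope over 7 to 12 s after thallium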
Target sequence (P48048 whole entry, looked up): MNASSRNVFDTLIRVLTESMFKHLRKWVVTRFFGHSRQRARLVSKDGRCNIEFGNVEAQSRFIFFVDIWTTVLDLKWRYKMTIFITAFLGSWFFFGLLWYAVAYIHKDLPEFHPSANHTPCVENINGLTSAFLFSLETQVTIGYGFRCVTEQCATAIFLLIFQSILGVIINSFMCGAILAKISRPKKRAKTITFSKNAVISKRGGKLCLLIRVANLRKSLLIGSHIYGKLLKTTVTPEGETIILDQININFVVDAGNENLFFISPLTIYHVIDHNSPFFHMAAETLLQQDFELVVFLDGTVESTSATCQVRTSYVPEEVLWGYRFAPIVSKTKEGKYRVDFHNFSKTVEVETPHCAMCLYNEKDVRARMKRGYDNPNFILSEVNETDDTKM
WT yeast gro inh: growth inhibition of WT yeast, mitochondrial fusion screen; 2.1% of 190,000 active; AID 1362; mitochondrial fusion phenotypic screen, WT strain; inhibition, % at 10 µM; in the data active means inhibition above about 58%; tested in S. cerevisiae
KCC2 secondary: KCC2 (human) modulation, secondary assay | shares compounds with Cl transport mod | AID 1713 | 15% of 3,700 active | HEK293-KCC2, thallium flux, FluoZin2 fluorescence; stronger effect = higher value | normalised thallium flux (F/F0 slope) at 10 µM;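 active means thallium flux slope above the same plate's solvent-only control mean plus 3 SD; inconclusive means the two replicate wells disagree; inactive means no significant difference from solvent-only control wells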
KCC2 bumet counter: bumetanide-insensitive thallium flux in KCC2 cells with ouabain, counter-screen; shares compounds with Cl transport mod; HEK293-KCC2 + bumetanide/ouabain, thallium flux FluoZin2; stronger effect = higher value; AID 1714; 49% of 3,700 active; normalized thallium flux at 10 µM;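 active means thallium entry rate above the same plate's blocked-transporter control wells by more than 3 SD; inconclusive means the two repeat wells disagree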;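 further: raw slope of fluorescence over initial fluorescence between 10 and 20 s after thallium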
KCC2 secondary2: KCC2 (human) modulation, second secondary assay; shares compounds with Cl transport mod; HEK293-KCC2, thallium flux FluoZin2 fluorescence; actives lie on both sides; F/F0 rise rate, 10–20 s post-thallium; normalized thallium flux at 10 µM; 23% of 3,700 active; AID 1715;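 active means thallium flux slope more than 3 SD above or below the plate's solvent-only control mean, mostly below; inconclusive means the two repeat wells disagreed; inactive means no significant shift from solvent-only controls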;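 further: raw slope with 0.1% DMSO as baseline and bumetanide as block control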
HEK counter1: counter-screen for KCC2 modulators: effect in parental HEK293 cells | shares compounds with Cl transport mod | thallium flux FluoZin2, ouabain; baseline-ratio fluorescence slope, 10–20 s after thallium | thallium flux rate (normalised fluorescence) at 10 µM | 46% of 3,700 active;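 active means thallium flux rate significantly above the same plate's solvent-only control wells, beyond their mean plus 3 SD; inconclusive means the two replicate wells gave conflicting results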
KCC2 ouabain: KCC2 (human) modulation, ouabain retest; AID 1717; 48% of 3,700 active; shares compounds with Cl transport mod; raw Tl+ flux slope (below DMSO = inhibition, above = activation) at 10 µM; HEK293-KCC2, thallium flux FluoZin2 fluorescence; bidirectional: low = inhibitor, high = activator;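 active means thallium flux slope beyond 3 SD from same-plate DMSO control mean in most replicates, usually higher, sometimes lower; inconclusive means repeat tests gave conflicting results; inactive means no significant difference from controls in most replicates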;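 further: slope of initial-normalized fluorescence between seconds 10 and 20 after thallium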
HEK293 Tl flux2: parental HEK flux effect, counter-screen 2 | thallium flux slope at 10 µM | 33% of 3,700 active | shares compounds with Cl transport mod | HEK293 parental, thallium flux FluoZin-2 fluorescence slope | AID 1718;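 active means thallium flux slope above the same plate's solvent-control mean plus 3 SD in both duplicate wells; inconclusive means duplicate wells that disagreed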;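 further: run without ouabain in cells lacking the KCC2 cotransporter; slope of fluorescence scaled to its starting value between 10 and 20 s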
* marks the source's active call; other numbers are inactive results; u = inconclusive; x = no result given; ! = repeats disagree.

SMILES	L major viab	Diaph inh CS	Cl transport mod	Diaphorase act	ROMK mod	WT yeast gro inh	KCC2 secondary	KCC2 bumet counter	KCC2 secondary2	HEK counter1	KCC2 ouabain	HEK293 Tl flux2
CCOC(=O)C1(Cc2cccc(OC)c2)CCN(Cc2cnc(N)nc2)CC1	-3	4	x	1	-0.089	2	x	x	x	x	x	x
CCCOc1cccc(C(=O)Nc2cccnc2)c1	2	15	x	0.8	-0.34	6	x	x	x	x	x	x
O=C(NNc1nc2c(F)cccc2s1)C1COc2ccccc2O1 (stereo not given)	1	-11	10*	1.1	-0.23	-12	0.0078	0.037*	0.047*	0.035*	0.038*	0.03*
C[C@H](NS(=O)(=O)c1ccccc1)C(=O)OCC(=O)NC(=O)Nc1ccc2c(c1)OCCO2	46	24	0.93	0.8	x	-3	x	x	x	x	x	x
CCS(=O)(=O)NCc1ccc2c(c1)cc(C)n2C	-7	-4	-3.1*	1	x	9	0.0058	0.0052	0.03	0.0078	0.019	0.011
O=C(OCn1ncc(Cl)c(Cl)c1=O)c1ccccc1Cl	101*	12	-4.3*	0.9	x	14	0.0085	0.0066	0.032	u	0.015*	0.011
O=C(CSc1ccccn1)Nc1cccc(NC(=O)CSc2ccccn2)n1	-2	2	x	1	1.3	1	u	u	0.032	0.007	0.021	0.01
CCN(CC)S(=O)(=O)c1ccc(N2CCOCC2)c(NC(=O)c2cnccn2)c1	2	11	0.17	0.9	-0.11	3	x	x	x	x	x	x
CCOc1ccc(NC(=S)N2CCC(C(N)=O)CC2)cc1	-5	7	0.5	0.9	0.43	1	x	x	x	x	x	x
CCN(CC)C(=O)Oc1ccc(Cl)c2cccnc12	-2	0	0.00046	1	-0.42	-18	x	x	x	x	x	x
COc1ccc(/C(C)=N/NC(=S)NCCc2ccccc2)cc1	9	6	7.7*	0.9	-0.64	67	0.011	0.016*	0.03	0.021*	u	u
COc1ccc(C(=O)NC2CCCCC2)cc1S(=O)(=O)N1CCCC1	1	-10	7.5*	1.1	-1.2	8	0.0098	u	0.036	0.0074	0.023	0.011
Cc1ccsc1-c1nc(C(N)=O)c2[nH]c(=O)n(-c3ccc(Cl)cc3)c2n1	-10	9	-0.041	0.9	-1.6	-7	x	x	x	x	x	x
COc1ccc(NC(=O)CN2CCCCC2)cc1	-7	5	x	1	0.037	-4	x	x	x	x	x	x
C/C(N)=C(/C#N)C(=O)CSc1nc2ccccc2c(=O)n1Cc1ccc(C)cc1	10	10	22*	0.9	0.25	-1	0.008	0.021*	0.032	0.025*	0.029*	0.016*
Cc1ccc(Cn2nnc3c(=O)[nH]c(C4CCN(S(=O)(=O)c5ccc(C)cc5)CC4)nc32)cc1	-1	10	x	0.9	1.1	-4	0.0071	0.0049	0.031	0.008	0.019	0.011
COc1cccc(CN(C)C(=O)c2cc(COc3ccc4ncccc4c3)on2)c1	16	27	x	0.7	-1.3	4	0.0071	0.0036	0.025*	u	0.014*	0.0099
Cc1nc(SCC(=O)Nc2cc(C(N)=O)cc(C(N)=O)c2)c2c(C)c(C)sc2n1	x	x	38*	x	1.2	x	u	0.042*	0.04	0.052*	0.045*	0.022*
CCCCCCCN1N=C(C)C(C(=O)c2ccccc2)C1=O (stereo not given)	-5	8	3.1*	0.9	0.95	13	0.008	0.024*	u	0.014*	0.03*	0.017*
COc1ccc(C=C(C(C)=O)C(C)=O)cc1OC	41	8	0.084	0.9	-2.5	-22	x	x	x	x	x	x
CCC(CC)NC(=O)Nc1cccc(C)c1C	3	-8	-0.42	1.1	-0.1	4	x	x	x	x	x	x
CCOC(=O)c1ccc(NCCOC)c([N+](=O)[O-])c1	-5	8	x	0.9	0.044	0	x	x	x	x	x	x
NC1=NC(=Nc2cccc(Cl)c2)c2ccccc21	-1	1	0.83	1	0.005	-3	x	x	x	x	x	x
C[C@H](N=C1NS(=O)(=O)c2ccccc21)C(=O)OCc1cc([N+](=O)[O-])cc2c1OCOC2	x	x	2.6	x	x	x	x	x	x	x	x	x
COc1ccc(C(NC(=O)CC(C)C)NC(=O)CC(C)C)cc1OC	-6	4	1.9	1	x	7	x	x	x	x	x	x
SMILES	L major viab	Diaph inh CS	Cl transport mod	Diaphorase act	ROMK mod	WT yeast gro inh	KCC2 secondary	KCC2 bumet counter	KCC2 secondary2	HEK counter1	KCC2 ouabain	HEK293 Tl flux2
O=C(NNc1cc(Cl)ccc1Cl)C1CCC1	x	x	0.22	x	x	x	x	x	x	x	x	x
CC(=O)c1cccc(NC(=O)Nc2ccc(C(=O)N3CCOCC3)cc2)c1	-6	-15	-3.1*	1.2	0.91	-6	0.0089	0.0066	0.034	0.0077	0.021	0.011
Cc1ccc(/C=C2/Sc3ccccc3N(CC(=O)NCCCOC(C)C)C2=O)cc1	8	7	-3.3*	0.9	-0.66	32	0.0099	0.0064	u	0.0066	0.014*	0.01
CCCCC(=O)Nc1nn(CCC)c2nc3ccccc3cc12	20	11	-3.8*	0.9	x	-2	0.0094	0.0067	0.029	0.0073	0.043	0.01
O=C(NCc1ccccc1)c1ccc(CN(c2ccccn2)S(=O)(=O)c2ccccc2)cc1	-5	-11	-0.0023	1.1	x	12	x	x	x	x	x	x
Cc1ccc(NC(=O)COC(=O)c2ccc([N+](=O)[O-])o2)cc1S(=O)(=O)N1CCCCC1	-5	22	0.017	0.8	-0.042	6	x	x	x	x	x	x
Cc1nc2ccc(NC(=O)c3ccc(F)c(S(=O)(=O)N4CCOCC4)c3)cc2s1	-4	9	1.9	0.9	x	-11	x	x	x	x	x	x
COC(=O)c1ccc(CSc2ncnc3sc(C)c(C)c23)o1	-4	18	51*	0.8	-1.3	4	0.011*	0.1*	0.07*	0.064*	0.084*	0.05*
C/C(=N\NC(=O)c1ccc(Br)cc1)c1ccccc1	-1	-2	6*	1	x	x	0.0089	0.013*	0.032	0.015*	u	0.012
COCCNC(=S)N1CCC(Cc2ccccc2)CC1	2	11	-4.2*	0.9	-0.83	14	0.0078	0.0061	0.032	0.0039	0.015*	0.011
O=C(NCc1ccccn1)C1CCN(Cc2cnn(-c3ccccc3)c2-n2cccc2)CC1	9	5	0.23	1	-0.23	6	x	x	x	x	x	x
